Here are results for 48 sequences from the EternaBench riboswitch data.

For this series, the system named is MS2 coat protein. As to the kind of experiment: apparent Kd, MS2 coat protein; higher = weaker binding; RNA-MaP array; FMN 200 µM where present. The essentials:
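Stalled E. coli RNA polymerase transcribed the designs on Illumina sequencing-chip clusters. SNAP-549-labelled MS2 coat protein was titrated from 0.7 or 1.5 nM, doubling to 3 µM, without and then with constant ligand, in 100 mM Tris-HCl pH 7.5, 80 mM KCl, 4 mM MgCl2, BSA, DTT, yeast tRNA and Tween-20. Per-cluster binding curves were fitted to green signal normalised to red-channel RNA signal and control-cluster median Fmax. The apparent Kd is the median of the filtered fits.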

Where [1] appears, read: designed as: OFF switch for flavin mononucleotide, no ligand.
Where [2] appears, read: ligand present: flavin mononucleotide, designed as: OFF switch for flavin mononucleotide.
Where [3] appears, read: designed as: ON switch for flavin mononucleotide, no ligand.
Setting [4] is: ligand present: flavin mononucleotide, designed as: ON switch for flavin mononucleotide.

Turning to “GUUAUUUAUGUAGGAUAUGCGAGGCGAGCCUAAGCAGAAGGACAUGAGGAUCACCCAUGUAUUGCGGUUUGCGUUCAGAUCGCU”, the “apparent Kd” value under setting [1] was found to be 21.1 nM and the “apparent Kd” value under setting [2] was determined as 37.8 nM.
For “GUCGAGUGAGGAUAUGGUGAGUAGUGCCUGAGCGCUGCUCACCAGAAGGCACAUGAGGAUCACCCAUGUAUAAC”, in that order: 23.7 nM and 41.7 nM.
Consider “GCUUGUGAAGGAUAUACUGGCGGCAUGCGCUCGGCGCGCGCACAUGAGGAUCACCCAUGUAGAAGGUCAAACGU”, for which the “apparent Kd” value was 20.2 nM under setting [1] and 20.2 nM under setting [2].
“GAUGCGAAUGUGAGGAUAUCGGAGUAUUUAAACUCUGAGAAGGCACAUGAGGAUCACCCAUGUCCGUGCGUCUA”: the “apparent Kd” value reads like this: under setting [1], 506 nM; under setting [2], 130 nM.
Regarding “CACCGACCCUAUGUGUUCUAGACAUGAGGAUCACCCAUGUAUAGAAGGGUCUUCGCGAAACGCAGACAGGAUAUGUACAGGAGU”, the “apparent Kd” value was 6.58 nM under setting [1] and 9.89 nM under setting [2].
Turning to “AGUAAGAUGCAGAAGGUGUCAGCGAGAGCUGCGACAUGAGGAUCACCCAUGUGUCGGUGACGACGCAAGGAUAUGCAUCUUACA”, the “apparent Kd” value came out at 138 nM under setting [3] and 56.6 nM under setting [4].
Take “AUAAUGUGAGGAUAUAUGUAUCACGGUGAUACACCGUGAUGAUAGAAGGUACAUGAGGAUCACCCAUGUAGGGC”: the “apparent Kd” value under setting [1] was found to be 36.6 nM and the “apparent Kd” value under setting [2] amounted to 72.7 nM.
Regarding “ACCUUGUCAGGAUAUCCUAUUUUUUGUUUUAUAUUUACUAUGGAGAAGGGACAUGAGGAUCACCCAUGUUGGUC”, the “apparent Kd” value runs as follows: under setting [1], 38.8 nM; under setting [2], 50.2 nM.
On to “GCAGGUUUACGAGGAUAUGGGUGGUACGAACAUGAGGAUCACCCAUGUUUCCCAGAAGGCGUAGCCUAACAAAGAGAACAGGAG”, for which the “apparent Kd” value is, setting by setting: under setting [3], 418 nM; under setting [4], 22.2 nM.
As to “GCUGCGCGAGGAUAUGCGGUUCGGGCGGUGGCCGCUGGCGGACAUGAGGAUCACCCAUGUAGAAGGCGUGCGGG”, the “apparent Kd” value under setting [1] amounted to 22.5 nM and the “apparent Kd” value under setting [2] is 23.2 nM.
Consider “AAGAACUUAGGAUAUACAUGAGGAUCACCCAUGUAGCUUCACUUGGGCCUGAGCCCGUGUAGAAGGAAGAAAAU”, for which the “apparent Kd” value by setting is: under setting [1], 87.9 nM; under setting [2], 59 nM.
For “UGAACUAUGUAGAAGGCCCACAUUAAUAUGUAGGGAGGAUAUACAUGAGGAUCACCCAUGUGAAGAGCAAGAGGAUUUAACAGA”, the “apparent Kd” value reads like this: under setting [1], 23.9 nM; under setting [2], 106 nM.
For “UUCACUCGAGUCAGGAUAUUAGUCCGCGAUAGUGUUAAGAAGGGACAUGAGGAUCACCCAUGUCACACAUGGAG”, in that order: 28.2 nM and 23.2 nM.
With “CUUAUGUGAGGAUAUCAGUAGUAAUACAAUAGUAUUACUACUGAGAAGGCACAUGAGGAUCACCCAUGUUCUUC”, the “apparent Kd” value reads like this: under setting [1], 134 nM; under setting [2], 36.9 nM.
For the sequence “CCGCAGUGUCUUCAGAAGACAUGAGGAUCACCCAUGUACCAGGAGGAUAUAGUGCGCUUUCCGCGCUAGAAGGCUUGGAUAUAG”, the “apparent Kd” value reads like this: under setting [1], 115 nM; under setting [2], 70.8 nM.
On the same counts, the results for “AUAAAUCAUGUAGGAUAUGCGUGGCGAAGCUAUGCAGAAGGACAUGAGGAUCACCCAUGUCGUUCCGUCUGCGUACAGACGGAA” are 33.8 nM and 306 nM.
As to “UCGUACAUUCGAGGAUAUCGGUGAUAUAUAUUACGAGAAGGCGAUUGUUUGUUUUACGCCUUAGACAUGAGGAUCACCCAUGUA”, the “apparent Kd” value runs as follows: under setting [3], 77.7 nM; under setting [4], 55.2 nM.
As to “GGAUCGAGUGUGAGGAUAUACCACUGGAUACAGUGGUAGAAGGCACAUGAGGAUCACCCAUGUCUCUACGAUCC”, the “apparent Kd” value was 16.1 nM under setting [1] and 51.8 nM under setting [2].
Turning to “GGCCUGCAGCUAGGAUAUGGGCGAUCACAUGAGGAUCACCCAUGUCAACAUCAAAACAAGAUUAACCAGAAGGAGCCGCGAGUU”, the “apparent Kd” value worked out at 26.5 nM under setting [3] and 211 nM under setting [4].
With “GUAUGAAAUACAGGAUAUGUUAGUUUUAAGUGUAUUGGUUAUUACUUAAUUACAGAAGGGUAUUACAUGAGGAUCACCCAUGUA”, the “apparent Kd” value was found to be 16.5 nM under setting [3] and 10.8 nM under setting [4].
Take “AGAAUAGAAAGAUUAAUAUGAAUACAUGAGGAUCACCCAUGUAAGGAUAUCGACGUCAAUGACGUCGAGAAGGUACAUAAUAAG”: the “apparent Kd” value was determined as 17.7 nM under setting [1] and 17.6 nM under setting [2].
For “CGCUACAGCCAGAAGGACAUGAGGAUCACCCAUGUAGGAUAUGGGAGACGCAGUCCCGUGUAGAGAAACUACGCUACUGUAGCG”, the “apparent Kd” value was found to be 430 nM under setting [3] and 183 nM under setting [4].
In the case of “CCAGGCUGUGUGAGGAUAUGCUGGUCCUUGGAUCAGCAGAAGGCACAUGAGGAUCACCCAUGUGAGGAGCUUGG”, the “apparent Kd” value by setting is: under setting [1], 20.2 nM; under setting [2], 98.8 nM.
In the case of “ACGUGGCUGCCGCAGGAUAUACCCUGUUCCACAUGAGGAUCACCCAUGUUUACGAACUAUGAGAGGUAGAAGGGUGGAUGUCAUU”, the “apparent Kd” value under setting [3] was 31.2 nM and the “apparent Kd” value under setting [4] was 13.9 nM.
For the sequence “UGUCGGAGCAGAGGAUAUUACAUGAGGAUCACCCAUGUAUGAACCAAUAGCUGGAAACUGCAAUGUAAGAAGGCUGCUCCGACA”, the “apparent Kd” value runs as follows: under setting [1], 11.9 nM; under setting [2], 107 nM.
With “UGAUCUAUGUAGAAGGCCCAUAUCUAUAUUUAGGGAGGAUAUACAUGAGGAUCACCCAUGUAUAGAGCGGGUGGACCCGUCACU”, the “apparent Kd” value under setting [1] turned out to be 74.1 nM and the “apparent Kd” value under setting [2] turned out to be 185 nM.
For “AAGAGGAAAGCAGGAUAUCUAUAGGCUCCUUAACAUGAGGAUCACCCAUGUAGAGAAGGGCUAAGACCGACUCUUCGGAGUUGG”, in that order: 8.69 nM and 25.3 nM.
As to “UCGGGUUAUACAGGAUAUGUUUAGGUUUAUUCAUGCAGUUAUUAAUUUAUGACAGAAGGGUAUACAUGAGGAUCACCCAUGUCA”, the “apparent Kd” value under setting [1] was found to be 542 nM and the “apparent Kd” value under setting [2] stood at 387 nM.
For “ACAUACGAUAGUAUGCCUGAGGGCAGAAGGCACAUGAGGAUCACCCAUGUAACGAUCUCUUCAAGUGAGGAUAUGUGCUCAUUG”, in that order: 49.8 nM and 52.2 nM.
As for “ACUUGUGAAGGAUAUACUGGCGACAUGCGCUCAACACGCGCACAUGAGGAUCACCCAUGUAGAAGGUCAAACAU”, the “apparent Kd” value runs as follows: under setting [1], 24.7 nM; under setting [2], 34.8 nM.
As to “AGUAACAUACUCAACAUGAGGAUCACCCAUGUACUCUCAUGUAAGGAUAUACAAUCGUAUUGAUAGUAGAAGGUACCAAUUAAG”, the “apparent Kd” value runs as follows: under setting [3], 845 nM; under setting [4], 685 nM.
For “GCGUAUAUAAGAUUUAUUUAACAGUCAGAAGGUGAUAAUACGACAUGAGGAUCACCCAUGUAAUUCAAGGAUAUGAUCUUACGC”, in that order: 133 nM and 65.7 nM.
Regarding “UGGUACAUGGGAGGAUAUGGGAUGAUAACAUGAGGAUCACCCAUGUUAAAGAUGCCGAGAGGCAACUAGAAGGCCCAUGUACCU”, the “apparent Kd” value by setting is: under setting [3], 281 nM; under setting [4], 62.4 nM.
With “AUGCUAGUGUGAGGAUAUCAACAUGAGGAUCACCCAUGUUGGAAGUACACGACAUGCGGUACACCUGAGAAGGUACAUUAGCAU”, the “apparent Kd” value turned out to be 19.6 nM under setting [1] and 25.4 nM under setting [2].
“UGACGGCACACAGGAUAUAGUGCAGAAAGUGUACUAGAAGGGUGAGCACUCGUCCGGGCACAUGAGGAUCACCCAUGUCGUCGA”: the “apparent Kd” value was 207 nM under setting [3] and 512 nM under setting [4].
In the case of “GGACUUCCUGAGGAUAUGAAUCAACAUAUAGCUUUAGAAGGCAGGACAUGAGGAUCACCCAUGUGAACUCUUUC”, the “apparent Kd” value reads like this: under setting [1], 49.8 nM; under setting [2], 57.6 nM.
Turning to “UUGGACGUCGUAGCAUAUGUAGGAUAUUCCUACAUGAGGAUCACCCAUGUUGACAUGGAAGAAGGACAGAAGGACGAUGUCCAU”, the “apparent Kd” value was 146 nM under setting [3] and 5.47 nM under setting [4].
As to “AGAAGGCUACAGAAGGGACACACACGGCGGGAGUCAGGAUAUGUAGAGAAAACGUUACAUGAGGAUCACCCAUGUAGACCUUCC”, the “apparent Kd” value by setting is: under setting [3], 123 nM; under setting [4], 19.9 nM.
Regarding “CGUCCUCUAGUUAGGAUAUUGUCUCGGAUACGAAACAAGAAGGGACAUGAGGAUCACCCAUGUAAUGAGGACGA”, the “apparent Kd” value is, setting by setting: under setting [1], 29.2 nM; under setting [2], 28.2 nM.
“CUGACGUCAGGAUAUCUGAUGUCUAACUUCGGUUAGACAUCAGAGAAGGGACAUGAGGAUCACCCAUGUCAGAA”: the “apparent Kd” value is 25.5 nM under setting [1] and 20.8 nM under setting [2].
“GGCGCAUUUGUGGCGUAUAGGUCGAAGGAUAUCACGUGCCGCCUAGUACAUGAGGAUCACCCAUGUGAGAAGGUCGAACUUAAC”: the “apparent Kd” value under setting [1] was 19.3 nM and the “apparent Kd” value under setting [2] was 83.5 nM.
On the same counts, the results for “CCUCAACAGUAGGAUAUCAUCAAACUAUUGUGAUGAGAAGGACUGACAUGAGGAUCACCCAUGUUGACGUGAUA” are 63.4 nM and 51.7 nM.
For the sequence “AGUUUAUAUCGAGGAUAUAAGUCUAGGACAUGAGGAUCACCCAUGUAUGUCUUAGAAGGCGAUAUAAACAGCCUGUUACAGGCA”, the “apparent Kd” value reads like this: under setting [3], 31.5 nM; under setting [4], 7.04 nM.
Turning to “AAAAAACAAGGAUAUACGGAUGAAGAUUGUCUUAAUUUUUGACAUGAGGAUCACCCAUGUAGAAGGUGUUAAAA”, the “apparent Kd” value is 198 nM under setting [1] and 342 nM under setting [2].
In the case of “UAAUCUCAGAUAGGAUAUAUAGGAUGAUUUAAGACUGAACAUGAGGAUCACCCAUGUGAUUAUCUGUAGAAGGAUCAAUUACCC”, the “apparent Kd” value worked out at 392 nM under setting [3] and 351 nM under setting [4].
Regarding “CAUUAGCGAGGAUAUACAUGAGGAUCACCCAUGUGAUCCUAAGGCUGAUCAAGCCUAUGUAGAAGGCGCAAAUC”, the “apparent Kd” value under setting [1] stood at 593 nM and the “apparent Kd” value under setting [2] was found to be 83.6 nM.
“CCAUAACAUGAGGAUCACCCAUGUCGACUAAAUCAAGGAUAUGGGAACGCGCAAGCAAAACCAGAAGGUGAGGUCC”: the “apparent Kd” value by setting is: under setting [3], 255 nM; under setting [4], 236 nM.
On to “CUAUUCCGAGGAUAUACAUGAGGAUCACCCAUGUCGGGCCUCUGCGUUUAGCGCGUAAGUAGAAGGUGGGUUUC”, for which the “apparent Kd” value worked out at 31 nM under setting [1] and 32.9 nM under setting [2].

As a reminder, the apparent Kd is a dissociation constant that holds for the conditions of the assay.
